For one test, the target named is T1, Tyrosinase (Agaricus bisporus, UniProt O42713).
T1 sequence (O42713 whole entry): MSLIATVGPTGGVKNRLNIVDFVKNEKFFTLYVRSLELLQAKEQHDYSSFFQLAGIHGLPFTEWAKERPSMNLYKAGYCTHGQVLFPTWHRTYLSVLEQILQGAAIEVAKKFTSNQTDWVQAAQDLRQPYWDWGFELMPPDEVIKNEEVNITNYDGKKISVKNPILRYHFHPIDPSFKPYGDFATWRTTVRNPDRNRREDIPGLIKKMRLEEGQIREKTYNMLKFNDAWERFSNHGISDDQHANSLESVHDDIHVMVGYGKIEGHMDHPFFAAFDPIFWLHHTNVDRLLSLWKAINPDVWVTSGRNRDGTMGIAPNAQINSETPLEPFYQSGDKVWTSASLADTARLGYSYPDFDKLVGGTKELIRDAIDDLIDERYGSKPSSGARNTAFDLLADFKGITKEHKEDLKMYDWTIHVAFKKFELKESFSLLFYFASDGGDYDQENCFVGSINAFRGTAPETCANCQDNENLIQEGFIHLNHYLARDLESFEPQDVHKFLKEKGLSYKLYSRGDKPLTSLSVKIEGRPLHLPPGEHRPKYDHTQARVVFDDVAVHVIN
Description: Inhibition of diphenolase activity of mushroom tyrosinase preincubated with compound for 10 mins before addition of L-DOPA as substrate by spectrophotometric analysis. The procedure, abridged:
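Diphenolase activity of mushroom tyrosinase was measured with L-DOPA as substrate at 25 °C. IC50 was taken from logarithmic concentration–inhibition curves of at least eight points, as the mean of three experiments.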

The target of test [1] is T2, Tyrosinase (Agaricus bisporus) (UniProt O42713).
T2 sequence (whole entry): T1 sequence (O42713 whole entry)
Description: Inhibition of diphenolase activity of mushroom tyrosinase at 50 mM preincubated with compound for 10 mins before addition of L-DOPA as substrate by spectrophotometric analysis. The procedure, abridged: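 Mushroom tyrosinase diphenolase activity was measured on L-DOPA at 25 °C. Compounds were scored for activity at a single fixed concentration.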

The text below walks through data of ChEMBL document CHEMBL1759867, “Evaluation of dihydropyrimidin-(2H)-one analogues and rhodanine derivatives as tyrosinase inhibitors” (Bioorg Med Chem Lett, 2011).

pIC50: −log10 of the molar value. The source made the active and inactive calls. The rule behind the calls is not given here.

As for `O=C1NC(=S)S/C1=C\c1ccc(OCCO)cc1`, on Tyrosinase, the pIC50 was 3.25.
As to `CCO/N=C(\C)C1=C(C)NC(=O)NC1CC` (configuration not stated), the inhibition result in test [1] is “inactive”.
Turning to `CC(=O)C1=C(C)NC(=S)NC1c1ccccc1O` (configuration not stated), the pIC50 at Tyrosinase was 1.79.
The same measure, in the same setting: to `O=C1NC(=S)S/C1=C\c1ccc(O)cc1` belongs 2.00.
Turning to `COc1cc(C2NC(=O)NC(C)=C2C(C)=O)ccc1O` (configuration not stated), the inhibition result in test [1] was “inactive”.
With `O=C1NC(=S)S/C1=C\c1ccccc1O`, the pIC50 at Tyrosinase is 2.02.
As for `CC(=O)C1=C(C)NC(=O)NC1c1ccccc1` (configuration not stated), the inhibition entry in test [1] was “inactive”.
The same measure, in the same setting: then `CC(=O)C1=C(C)NC(=O)NC1c1ccccc1O` (configuration not stated), with “inactive”.
On to `CC(=O)C1=C(C)NC(=S)NC1c1ccc(O)cc1` (configuration not stated), for which the pIC50 at Tyrosinase was 1.91.
For the compound `O=C1NC(=S)S/C1=C\c1ccc(OCCO)c(OCCO)c1`, the pIC50 at Tyrosinase was 2.24.
Take `COc1ccc(C2NC(=O)NC(C)=C2C(C)=O)cc1` (configuration not stated): the inhibition entry in test [1] was “inactive”.
Still for that read-out and setting: to `CCC1NC(=O)NC(C)=C1C(C)=O` (configuration not stated) belongs “inactive”; to `CC(=O)C1=C(C)NC(=O)NC1c1ccc(O)cc1` (configuration not stated), “inactive”.
Turning to `COc1cc(/C=C2\SC(=S)NC2=O)ccc1O`, the pIC50 on Tyrosinase is 1.96.
On the same count and under the same terms, to `CCC1NC(=S)NC(C)=C1C(C)=O` (configuration not stated) belongs 1.97; to `COc1cc(C2NC(=S)NC(C)=C2C(C)=O)ccc1O` (configuration not stated), 1.70.
Same read-out and setting: to `COc1ccc(C2NC(=S)NC(C)=C2C(C)=O)cc1` (configuration not stated) belongs 1.60.

Usually pIC50 stands for the IC50 on a negative log10 scale, so that one unit is a factor of ten.
